Measured values as given in ChEMBL document CHEMBL1141162, “Inhibition of carboxylesterases by benzil (diphenylethane-1,2-dione) and heterocyclic analogues is dependent upon the aromaticity of the ring and the flexibility of the dione moiety” (J Med Chem, 2005).
“And” between values parts separate entries of the source, which are not always exact repeats. Equal entries are not always repeated.

Experiments:
Liver carboxylesterase 1 = molecular target: T1, Liver carboxylesterase 1 (Homo sapiens, UniProt P23141); assay: Inhibition constant against human liver carboxylesterase (hCE1) expressed in Sf21 cells using 3 mM o-NPA; type: cell-based, Oryctolagus cuniculus
T1 sequence (P23141 whole entry): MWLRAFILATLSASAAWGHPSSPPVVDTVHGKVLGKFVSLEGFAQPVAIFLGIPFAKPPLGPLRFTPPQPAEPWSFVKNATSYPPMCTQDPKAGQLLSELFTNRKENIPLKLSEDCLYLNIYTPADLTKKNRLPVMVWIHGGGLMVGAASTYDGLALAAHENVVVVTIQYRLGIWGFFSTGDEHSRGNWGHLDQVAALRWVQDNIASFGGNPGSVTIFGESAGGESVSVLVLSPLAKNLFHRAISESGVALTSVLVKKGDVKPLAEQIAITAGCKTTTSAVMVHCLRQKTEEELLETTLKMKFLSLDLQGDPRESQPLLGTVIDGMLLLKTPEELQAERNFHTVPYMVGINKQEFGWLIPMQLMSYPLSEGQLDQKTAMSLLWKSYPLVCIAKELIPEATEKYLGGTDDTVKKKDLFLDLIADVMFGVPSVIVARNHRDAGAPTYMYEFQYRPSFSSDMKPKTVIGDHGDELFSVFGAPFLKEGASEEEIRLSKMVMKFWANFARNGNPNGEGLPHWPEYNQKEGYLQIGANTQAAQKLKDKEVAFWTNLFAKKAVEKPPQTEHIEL

[1] = Inhibition constant against rabbit liver carboxylesterase (rCE) expressed in Sf21 cells using 3 mM o-NPA; design: species or system Oryctolagus cuniculus
Cocaine esterase = molecular target: T2, Cocaine esterase (Homo sapiens, UniProt O00748); assay: Inhibition constant against human intestinal carboxylesterase (hiCE) expressed in Sf21 cells using 3 mM o-NPA
T2 sequence (O00748 whole entry): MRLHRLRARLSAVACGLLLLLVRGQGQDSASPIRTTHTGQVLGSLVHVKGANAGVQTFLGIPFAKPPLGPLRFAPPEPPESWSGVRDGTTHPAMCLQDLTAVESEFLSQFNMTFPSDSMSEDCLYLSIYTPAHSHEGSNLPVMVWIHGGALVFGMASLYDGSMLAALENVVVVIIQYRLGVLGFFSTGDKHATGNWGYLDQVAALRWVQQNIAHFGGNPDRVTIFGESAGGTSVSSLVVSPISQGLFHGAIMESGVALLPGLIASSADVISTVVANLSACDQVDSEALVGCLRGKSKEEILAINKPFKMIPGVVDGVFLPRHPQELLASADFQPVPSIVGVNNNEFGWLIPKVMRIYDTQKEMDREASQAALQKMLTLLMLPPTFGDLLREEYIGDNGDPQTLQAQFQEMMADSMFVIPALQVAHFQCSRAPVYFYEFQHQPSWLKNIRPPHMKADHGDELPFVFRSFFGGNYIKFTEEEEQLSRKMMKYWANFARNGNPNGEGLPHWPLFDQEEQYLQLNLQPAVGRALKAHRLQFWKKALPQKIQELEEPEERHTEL

Acetylcholinesterase = Acetylcholinesterase (Homo sapiens, UniProt P22303); assay: Inhibition of 1 mM acetylthiocholine (AcTCh) binding to human Acetylcholinesterase
How it was run: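 Human acetylcholinesterase from a commercial supplier, assayed with 1 mM acetylthiocholine as substrate.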

Acetylcholinesterase, sequence (P22303 whole entry): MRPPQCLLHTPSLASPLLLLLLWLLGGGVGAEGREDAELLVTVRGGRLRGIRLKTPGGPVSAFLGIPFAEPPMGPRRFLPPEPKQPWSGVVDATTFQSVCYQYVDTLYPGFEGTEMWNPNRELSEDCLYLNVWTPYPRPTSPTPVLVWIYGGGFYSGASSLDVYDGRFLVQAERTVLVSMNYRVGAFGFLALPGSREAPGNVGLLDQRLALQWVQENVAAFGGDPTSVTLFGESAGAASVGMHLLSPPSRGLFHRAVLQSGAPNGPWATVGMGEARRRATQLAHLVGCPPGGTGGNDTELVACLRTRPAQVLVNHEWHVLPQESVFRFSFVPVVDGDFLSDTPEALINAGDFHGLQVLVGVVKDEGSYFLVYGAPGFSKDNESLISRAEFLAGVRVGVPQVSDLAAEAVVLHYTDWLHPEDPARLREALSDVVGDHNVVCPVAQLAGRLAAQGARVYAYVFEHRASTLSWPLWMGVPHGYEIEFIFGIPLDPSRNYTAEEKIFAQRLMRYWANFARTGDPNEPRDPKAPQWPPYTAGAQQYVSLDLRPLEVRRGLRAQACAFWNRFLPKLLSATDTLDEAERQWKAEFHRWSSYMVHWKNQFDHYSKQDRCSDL

SMILES	Ki (Liver carboxylesterase 1)	Ki [1] [nM]	Ki (Cocaine esterase) [nM]	Ki (Acetylcholinesterase) [nM]	Ki (Liver carboxylesterase 1; sf21) [nM]
O=C(C(=O)c1ccc2ccccc2c1)c1ccc2ccccc2c1	255 nM	1.04	–	–	–
O=C(c1cccs1)C(O)c1cccs1 (stereo not drawn)	1660 nM and 4540 nM	–	5610	> 100000	–
O=C(C(=O)c1cc(Br)cs1)c1cc(Br)cs1	–	–	57.3	> 100000	–
O=C(C(=O)c1ccc(Br)s1)c1ccc(Br)s1	–	–	–	> 100000	–
O=C(c1ccco1)C(O)c1ccco1 (stereo not drawn)	> 100000 nM	–	> 100000	> 100000	> 100000
O=C(C(=O)c1cccs1)c1cccs1	212 nM and 874 nM	–	1040	> 100000	–
O=C(C(=O)c1ccco1)c1ccco1	1170 nM and 8480 nM	–	8000	> 100000	–
O=C(C(=O)c1ccsc1)c1ccsc1	365 nM and 2410 nM	–	6540	> 100000	–
O=C(C(=O)c1ccccn1)c1ccccn1	126 nM and 484 nM	–	–	> 100000	–
